Laboratory results: ChEMBL document CHEMBL3091395, “Discovery of Octahydroindenes as PAR1 Antagonists” (ACS Med Chem Lett, 2013)

Tests used:
[1] = molecular target: T1, Proteinase-activated receptor 1 (Homo sapiens, UniProt P25116); test: Displacement of [3H]haTRAP from PAR1 in human platelet membranes after 60 mins by scintillation counting analysis; format: cell membranes
T1 sequence (P25116 whole entry): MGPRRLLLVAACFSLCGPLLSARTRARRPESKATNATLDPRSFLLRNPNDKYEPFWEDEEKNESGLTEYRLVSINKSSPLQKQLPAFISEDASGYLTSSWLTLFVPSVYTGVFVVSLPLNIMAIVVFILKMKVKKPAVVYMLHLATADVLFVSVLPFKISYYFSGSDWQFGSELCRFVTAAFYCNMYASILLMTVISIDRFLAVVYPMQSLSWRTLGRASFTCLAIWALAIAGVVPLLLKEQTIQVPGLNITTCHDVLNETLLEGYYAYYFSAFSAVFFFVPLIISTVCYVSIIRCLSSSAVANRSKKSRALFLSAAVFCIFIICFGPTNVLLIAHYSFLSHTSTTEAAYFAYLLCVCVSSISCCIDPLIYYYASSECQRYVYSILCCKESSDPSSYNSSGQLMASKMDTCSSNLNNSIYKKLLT
Procedure, shortened: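 Radioligand binding to PAR1 using a tritiated peptide ligand, phenylalanine-arginine-cyclohexylalanine-homoarginine-[³H]-tyrosine-NH₂, reported as IC50. Each value is the average of three measurements. Racemic mixtures were tested without separation. Vorapaxar, synthesized in-house, was included as the reference standard.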

[2] = Cytotoxicity against human HepG2 cells assessed as ATP contents at 30 uM after 24 hrs relative to control; format: cell-based; details: read-out: Activity
Procedure, shortened: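 HepG2 cells were exposed to compound at 30 μM. Cellular ATP content was measured 24 h after compound addition and expressed as % of vehicle-treated control.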

[3] = Metabolic stability in human liver microsomes assessed as time when 50% of compound remains; format: ADME; details: read-out: Time
[4] = Metabolic stability in rat liver microsomes assessed as time when 50% of compound remains; format: ADME; details: read-out: Time

Row | IC50 [1] | half-life [3] | half-life [4] | Structure (SMILES) | viability at 24 h, 30 µM [2]
1 | 220 nM | – | – | OC1C[C@@H]2CCCC[C@@H]2[C@H]1/C=C/c1ccc(-c2cccc(F)c2)cn1 (mixture of isomers) | –
2 | 280 nM | – | – | Fc1cccc(-c2ccc(/C=C/[C@H]3C(OCc4ccccc4)C[C@@H]4CCCC[C@@H]43)nc2)c1 (mixture of isomers) | –
3 | 6.4 nM | 3.5 min | 6.5 min | CS(=O)(=O)OC1C[C@@H]2CCCC[C@@H]2[C@H]1/C=C/c1ccc(-c2cccc(F)c2)cn1 (mixture of isomers) | 94%
4 | 120 nM | – | – | CN(C)C(=S)OC1C[C@@H]2CCCC[C@@H]2[C@H]1/C=C/c1ccc(-c2cccc(F)c2)cn1 (mixture of isomers) | –
5 | 980 nM | – | – | COC(=O)NC1C[C@@H]2CCCC[C@@H]2[C@H]1/C=C/c1ccc(-c2cccc(F)c2)cn1 (mixture of isomers) | –
6 | 7800 nM | – | – | CC(C)(C)OC(=O)NC1C[C@@H]2CCCC[C@@H]2[C@H]1/C=C/c1ccc(-c2cccc(F)c2)cn1 (mixture of isomers) | –
7 | 53 nM | – | – | CC(=O)NC1C[C@@H]2CCCC[C@@H]2[C@H]1/C=C/c1ccc(-c2cccc(F)c2)cn1 (mixture of isomers) | –
8 | 1.3 nM | 2.5 min | 2.2 min | CN(C1C[C@@H]2CCCC[C@@H]2[C@H]1/C=C/c1ccc(-c2cccc(F)c2)cn1)S(C)(=O)=O (mixture of isomers) | 95%
9 | 8.6 nM | 4.4 min | 6.7 min | O=C1NCC2(C[C@@H]3CCCC[C@@H]3[C@H]2/C=C/c2ccc(-c3cccc(F)c3)cn2)O1 (mixture of isomers) | 101%
10 | 43 nM | – | – | COC1(C)C[C@@H]2CCCC[C@@H]2[C@H]1/C=C/c1ccc(-c2cccc(F)c2)cn1 (mixture of isomers) | –
11 | 67 nM | – | – | COC1C[C@@H]2CCCC[C@@H]2[C@H]1/C=C/c1ccc(-c2cccc(F)c2)cn1 (mixture of isomers) | –
12 | 67 nM | – | – | CC(=O)OC1C[C@@H]2CCCC[C@@H]2[C@H]1/C=C/c1ccc(-c2cccc(F)c2)cn1 (mixture of isomers) | –
13 | 360 nM | – | – | O=C(Nc1ccccc1)OC1C[C@@H]2CCCC[C@@H]2[C@H]1/C=C/c1ccc(-c2cccc(F)c2)cn1 (mixture of isomers) | –
14 | 230 nM | – | – | NC1C[C@@H]2CCCC[C@@H]2[C@H]1/C=C/c1ccc(-c2cccc(F)c2)cn1 (mixture of isomers) | –
15 | 2000 nM | – | – | CCOC(=O)NC1C[C@@H]2CCCC[C@@H]2[C@H]1/C=C/c1ccc(-c2cccc(F)c2)cn1 (mixture of isomers) | –
16 | 50 nM | 273 min | 105 min | CS(=O)(=O)NC1C[C@@H]2CCCC[C@@H]2[C@H]1/C=C/c1ccc(-c2cccc(F)c2)cn1 (mixture of isomers) | –
17 | 230 nM | – | – | O=C(NC1C[C@@H]2CCCC[C@@H]2[C@H]1/C=C/c1ccc(-c2cccc(F)c2)cn1)C1CC1 (mixture of isomers) | –
18 | 5.4 nM | 5.6 min | 5.2 min | CC(=O)N(C)C1C[C@@H]2CCCC[C@@H]2[C@H]1/C=C/c1ccc(-c2cccc(F)c2)cn1 (mixture of isomers) | 98%
19 | 33 nM | – | – | CC1(O)C[C@@H]2CCCC[C@@H]2[C@H]1/C=C/c1ccc(-c2cccc(F)c2)cn1 (mixture of isomers) | –
20 | 2.7 nM | 4.3 min | 5.8 min | CC1(OC(N)=O)C[C@@H]2CCCC[C@@H]2[C@H]1/C=C/c1ccc(-c2cccc(F)c2)cn1 (mixture of isomers) | 99%
21 | 470 nM | – | – | Fc1cccc(-c2ccc(/C=C/[C@@H]3[C@H]4CCCC[C@@H]4CC34OCCO4)nc2)c1 (racemic) | –
22 | 2100 nM | – | – | Fc1cccc(-c2ccc(/C=C/[C@H]3[C@H]4CCCC[C@H]4CC34OCCO4)nc2)c1 (racemic) | –
23 | 1100 nM | – | – | O=C1C[C@@H]2CCCC[C@@H]2[C@H]1/C=C/c1ccc(-c2cccc(F)c2)cn1 (racemic) | –
24 | 26 nM | 4.5 min | 3.4 min | Fc1cccc(-c2ccc(/C=C/[C@@H]3[C@H]4CCCC[C@H]4CC34OCCO4)nc2)c1 (racemic) | 97%
25 | 1.1 nM | 83.2 min | 32.4 min | CCOC(=O)N[C@@H]1CC[C@@H]2[C@@H](C1)C[C@H]1C(=O)O[C@H](C)[C@H]1[C@H]2/C=C/c1ccc(-c2cccc(F)c2)cn1 [VORAPAXAR] | 102%
